Measured values from paper PMC2842456 (ACS chemical biology, 2010).

B1: SUMO without an attached peptide: yeast SUMO with no attached peptide (protein, UniProt Q12306 2-98, looked up)
Ubiquitin-like protein SMT3: SDSEVNQEAKPEVKPEVKPETHINLKVSDGSSEIFFKIKKTTPLRRLMEAFAKRQGKEMDSLRFLYDGIRIQADQTPEDLDMEDNDIIEAHREQIGG

System: wild-type clamp sensor
Type: binding
Conditions: ligand titration with wild-type clamp sensor (Figure 2F)
Outline: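 CyPet–clamp–YPet fusion, expressed in E. coli BL21(DE3) and Ni-affinity purified, used at 140 nM unless noted. Titrated with SUMO fusions (target-peptide fusion, bare SUMO, unrelated-peptide fusion). Samples were degassed, then incubated 30 min at 25 °C in the dark. Excitation 415 nm; FRET ratio taken as 527/475 nm emission, plotted against ligand concentration.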

Row | Molecule | Effect on the FRET ratio of the wild-type sensor (in words)
1 | GGDVHVNATYVNVKSVA [SUMO fused with an unrelated peptide] | no significant effect on the FRET ratio
2 | B1 | no significant effect on the FRET ratio
